Bioassay records (PubChem)
Shown are actives, neighbours in structure and some others; about 1.7% of the full set was active somewhere.
NTR1 ag: agonists of human neurotensin receptor NTR1. P30989. NTR1-U2OS beta-arrestin-GFP spot imaging, agonist mode. activation, % at 20 µM. hit rate 0.17% among 330,000. AID 493036;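 active = activation at or above 40% of the spot to cytoplasm intensity ratio, with at least 20 cells analyzed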
Target sequence (P30989 whole entry, looked up): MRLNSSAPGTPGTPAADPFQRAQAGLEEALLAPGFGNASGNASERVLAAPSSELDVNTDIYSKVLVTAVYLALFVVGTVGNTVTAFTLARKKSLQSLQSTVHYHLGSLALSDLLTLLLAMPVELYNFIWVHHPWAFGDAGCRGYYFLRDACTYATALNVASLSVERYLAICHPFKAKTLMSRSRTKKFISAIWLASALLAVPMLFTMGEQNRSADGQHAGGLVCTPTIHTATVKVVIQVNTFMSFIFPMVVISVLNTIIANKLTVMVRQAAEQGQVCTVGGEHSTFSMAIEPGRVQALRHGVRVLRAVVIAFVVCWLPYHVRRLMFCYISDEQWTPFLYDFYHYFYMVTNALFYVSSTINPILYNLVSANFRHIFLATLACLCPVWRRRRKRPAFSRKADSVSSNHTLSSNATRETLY
SR-BI HDL uptake: mouse SR-BI HDL lipid transfer inhibition; Q61009; ldlA[mSR-BI] CHO cells, DiI-HDL uptake fluorescence, 3 h; inhibition, % at 12.5 µM; hit rate 0.96% among 320,000; AID 488896;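 active = mean replicate inhibition of at least 70% and a set share of replicates each scoring 70 or more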
CaV13 FRET inh: Primary screen for inhibitors of IQ motif and Ca2+-dependent inactivation inhibitor domain binding in CACNA1D, Förster resonance energy transfer in living cells, …; hit rate 0.098% among 340,000; HEK cells, CFP/YFP FRET ICDI-IQ, plate reader, 10 min; percent FRET-ratio fall versus neutral wells; inhibition, % at 12.3 µM;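 active = mean replicate inhibition of at least 30% and at least 1% of replicates passing that level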
SR-BI uptake up: SR-BI HDL lipid transfer activation. CHO ldlA[mSR-BI] cells, DiI-HDL uptake fluorescence, 3 h; 100 = double the neutral-control signal. activation, % at 12.5 µM. hit rate 0.096% among 320,000;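 active = mean replicate activation of at least 60% and every replicate at or above 60%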
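Test system: SR-BI-overexpressing, LDLR-lacking CHO cells. Measured by: DiI fluorescence, bottom read. Medium: Ham's F12 with 0.5% BSA, HEPES 25 mM, pH 7.4. Timing: 3 h uptake period with compound, 37 °C.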
Vif imaging: HIV Vif inhibition; HEK293T cells, Vif self-association by quenched fluorescence, imaging, 24 h; inhibition, % at 7.49 µM; hit rate 0.35% among 340,000; in the data active = inhibition above about 50%, passing the limit was not always enough
V-ATPase pHluor: alters yeast V-ATPase proton transport. S. cerevisiae, pHLuorin cytosolic pH fluorescence. response, % at 10 µM. hit rate 0.37% among 350,000. AID 504577; in the data active = response mostly above about 7.3%, no sharp cut-off; inactive = mostly below about 5.4%; also: actives read high
Each line names hits and unclear results; the compound was inactive in the other large screens.

Cc1nccn1-c1cc(C(C)(C)C)nc2c(-c3ccccc3)cnn12	none
O=C(c1ccc(F)cc1)C1CCN(C(=S)Nc2ccc(F)cc2)CC1	none
COc1cc(NC(=O)c2ccco2)c(OC)cc1NC(=O)c1cc(OC)c(OC)c(OC)c1	SR-BI HDL uptake 79.4 (no result: CaV13 FRET inh)
Cc1ccc(/C=N\NC(=O)c2cncc(Br)c2)o1	none
CC(C)[C@H](NC(=O)C1CC1)C(=O)N1CCC[C@H]1C(=O)NCc1ccccc1	none (no result: NTR1 ag, SR-BI HDL uptake, SR-BI uptake up, Vif imaging, V-ATPase pHluor)
COc1ccc(/C=N/NC(=O)c2cc3c(ccc4ccccc43)o2)c(OC)c1	SR-BI HDL uptake 82 (no result: CaV13 FRET inh)
CCOC(=O)C1=C(C)NC(=O)NC1	Vif imaging 74
O=C(NC(=S)NCC1CCCO1)c1ccc(Cl)cc1Cl (stereo not given)	none (no result: SR-BI HDL uptake, SR-BI uptake up)
CCOC(=O)N1CCN(C(=O)C[C@H]2C[C@@]3(C(=O)OC)C(=C[C@H](COCc4ccccc4)O[C@@H]3C)N(Cc3ccc4c(c3)OCO4)C2=O)CC1	none (no result: NTR1 ag, SR-BI HDL uptake, SR-BI uptake up, Vif imaging, V-ATPase pHluor)
C=C(C)CSc1nc2ncc(Cl)cc2[nH]1	Vif imaging 69
Cc1ccc(S(=O)(=O)NCCc2cc3ccc(C)cc3[nH]c2=O)cc1	none
c1ccc(Nc2nc(-c3cccs3)cs2)nc1	none (no result: CaV13 FRET inh)
O=C(O)c1ccc(-c2nc(-c3cccc(C(F)(F)F)c3)cs2)cc1	Vif imaging 59 (no result: NTR1 ag)
COc1ccc(C(=O)N/N=C/C(=O)c2ccccc2)cc1	none (no result: CaV13 FRET inh)
CCOc1ccc(/C=N/NC(=S)NC2CC3CC2C2C=CCC32)cc1 (stereo not given)	none
COc1ccc(N2C3=C(C(=O)CC(C)(C)C3)C(c3ccccc3OC)C3=C2CC(C)(C)CC3=O)cc1	none
COc1ccc(CNc2c(C(=O)O)cnc3c2cnn3C)cc1	none (no result: Vif imaging)
O=C(Cn1c(NCCO)nc2ccccc21)c1ccco1	SR-BI uptake up 61
COc1cc(NC(=O)COc2ccccc2[N+](=O)[O-])ccc1NC(=O)c1cccs1	SR-BI HDL uptake inconclusive, Vif imaging 52.8 (no result: NTR1 ag)
CC(=O)Oc1cc(C(=O)OCC(=O)NC23CC4CC(CC(C4)C2)C3)cc(OC(C)=O)c1OC(C)=O	Vif imaging 67 (no result: NTR1 ag)
c1ccc(CSc2ncnc3c2cnn3Cc2ccccc2)cc1	V-ATPase pHluor 17
COc1ccc(C(=O)N/C(=C\c2cn(S(=O)(=O)N(C)C)c3ccccc23)C(=O)N2CCOCC2)cc1	none
O=C(N/N=C/c1ccccc1[N+](=O)[O-])c1ccc(COc2ccccc2-c2ccccc2)cc1	SR-BI HDL uptake 77
COC(=O)c1cn(-c2nc(C)c3c(n2)CCC3)nn1	none
COc1cc(Nc2nc(-c3ccccc3)c3cc(C)ccc3n2)cc(OC)c1OC	SR-BI HDL uptake 71.9
CNC(=O)CC1C(=O)N(c2ccc(F)cc2)C(=S)N1NC(=O)c1ccc(Cl)cc1 (stereo not given)	none
Cc1ccccc1N1CCN(C2CCCN(C(=O)c3noc4c3CCCC4)C2)CC1 (stereo not given)	SR-BI HDL uptake 83
c1ccc(Nc2nc(-c3ccccc3)nc3ccccc23)cc1	none
Cc1cc(S(=O)(=O)N2CCOCC2)ccc1OCC(=O)N1CCCC1	Vif imaging 65 (no result: SR-BI HDL uptake, SR-BI uptake up)
Cc1nc(NC(=O)C(C)Oc2cccc(Cl)c2)sc1C(=O)N(C)C (stereo not given)	Vif imaging 52
O=C(CN1C(=O)COc2ccccc2C1=O)c1ccc2c(c1)OCCO2	none
O=C(Nc1nc2ccccc2s1)c1cc(-c2ccco2)nc2ccccc12	none
O=C(OCC(=O)N1CCC(c2ccccc2)=N1)c1ccc([N+](=O)[O-])s1	none
CCN(CC)S(=O)(=O)c1ccc2oc(C(=O)NCc3ccc(C)cc3)c(C)c2c1	SR-BI HDL uptake 75.7
Nc1ccc(-c2nc(-c3ccccc3)nc3ccccc23)cc1	SR-BI HDL uptake 72
